# In ChEMBL document CHEMBL4321805, “A Conformational Restriction Strategy for the Identification of a Highly Selective Pyrimido-pyrrolo-oxazine mTOR Inhibitor” (J Med Chem, 2019):
# Experiments:
# [1] = target: Serine/threonine-protein kinase mTOR (Homo sapiens, UniProt P42345); assay: Inhibition of alexa fluor 647-labeled kinase tracer 314 binding to recombinant human N-terminal GST-fused mTOR (1360 to 2549 residues) expressed in baculovirus expression system by TR-FRET assay
# How it was run: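 LanthaScreen TR-FRET tracer displacement. GST-fused truncated mTOR (aa 1360–2549) detected with Eu-anti-GST antibody (2 nM). […] Buffer: 50 mM HEPES, 5 mM MgCl2, 1 mM EGTA, 0.01% Pluronic F-127. Ki derived from displacement.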
# [2] = target: mTORC2 (Homo sapiens, UniProt P42345); assay: Inhibition of mTORC2 in human A2058 cells assessed as reduction in PKB phosphorylation at S473 residues incubated for 1 hr by Western blot analysis; assay type: cell-based
# How it was run: (§1)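 In-cell Western assay. A2058 cells (2 × 10^4/well) grown 24 h at 37 °C, 5% CO2, then exposed 1 h to inhibitor or DMSO. Cells fixed in 4% PFA, blocked, and stained for the phospho-protein with α-tubulin as internal standard; infrared fluorescence read-out. Signals normalized to tubulin and to DMSO controls to derive IC50.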
# [3] = target: PI3-kinase p110-alpha/p85-alpha (Homo sapiens, UniProt P42336); assay: Inhibition of alexa fluor 647-labeled kinase tracer 314 binding to recombinant human full-length N-terminal His6-tagged p110alpha/p85alpha expressed in baculovirus expression system by TR-FRET assay
# [4] = species: Homo sapiens; assay: Selectivity ratio of Ki for inhibition of alexa fluor 647-labeled kinase tracer 314 binding to recombinant human full-length N-terminal His6-tagged p110alpha/p85alpha expressed in baculovirus expression system to Ki for inhibition of alexa fluor 647-labeled kinase tracer 314 binding to recombinant human N-terminal GST-fused mTOR (1360 to 2549 residues) expressed in baculovirus expression system
# How it was run: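 Ratio of Ki values from the TR-FRET tracer 314 displacement assays. p110α: His6-tagged enzyme, biotin anti-His antibody and Eu-streptavidin (2 nM each), tracer at 20 nM, buffer 50 mM HEPES pH 7.5, 10 mM MgCl2, 1 mM EGTA, 0.01% Brij-35. mTOR: GST-mTOR 1360–2549, Eu-anti-GST, tracer 10 nM, HEPES/5 mM MgCl2/EGTA/Pluronic buffer.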
# [5] = target: mTORC1 (Homo sapiens, UniProt P42345); assay: Inhibition of mTORC1 in human A2058 cells assessed as reduction in ribosomal protein S6 phosphorylation at Ser235/236 residues incubated for 1 hr by Western blot analysis; assay type: cell-based; how it was run: as §1
# [6] = species: Homo sapiens; assay: Selectivity ratio of Kd for binding affinity to human wild-type partial length PI3Kalpha (R108 to N1068 residues) expressed in mammalian expression system to Kd for binding affinity to wild-type human partial length mTOR (L1382 to W2549 residues) expressed in mammalian expression system
# How it was run: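 Ratio of Kd values from the DNA-tagged kinase competition binding assay (qPCR read-out, 11-point 3-fold dilution from 30 μM, Hill fit with slope −1, duplicates): PI3Kα Kd divided by mTOR Kd.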
# [7] = target: T1, Cytochrome P450 1A1 (Homo sapiens, UniProt P04798); assay: Drug level treated with 5-((R)-4-((R)-3-Methylmorpholino)-5a,6,8,9-tetrahydro-5H-pyrimido[5',4':4,5]pyrrolo[2,1-c][1,4]oxazin-2-yl)pyrimidin-2-amine assessed as recombinant human CYP1A1-mediated compound formation incubated for 60 mins by LC/MS analysis; assay type: ADME; details: recombinant enzyme, 1 h
# T1 sequence (P04798 whole entry): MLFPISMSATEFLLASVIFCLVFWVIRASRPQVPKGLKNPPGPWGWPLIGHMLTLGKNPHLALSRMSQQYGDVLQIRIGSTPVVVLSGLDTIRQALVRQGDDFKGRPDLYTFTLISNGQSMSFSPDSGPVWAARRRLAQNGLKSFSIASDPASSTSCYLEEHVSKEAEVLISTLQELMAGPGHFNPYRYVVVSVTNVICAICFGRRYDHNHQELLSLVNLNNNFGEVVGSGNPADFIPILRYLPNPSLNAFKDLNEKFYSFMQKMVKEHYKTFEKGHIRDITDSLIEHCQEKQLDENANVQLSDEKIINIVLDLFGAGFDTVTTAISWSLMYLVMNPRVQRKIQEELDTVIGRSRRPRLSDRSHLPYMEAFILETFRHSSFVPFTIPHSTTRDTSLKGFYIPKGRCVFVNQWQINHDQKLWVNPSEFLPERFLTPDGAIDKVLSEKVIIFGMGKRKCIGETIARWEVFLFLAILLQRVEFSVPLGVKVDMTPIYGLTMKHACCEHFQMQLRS
# How it was run: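 Human recombinant CYP1A1 or CYP1A2 Supersomes (25 pmol/mL) incubated with compound at 1 μM (0.25% DMSO) plus NADP+-regenerating cofactors at 37 °C for 60 min. Reaction stopped with ACN containing internal standard. Parent and metabolites expressed as percentage of total peak areas.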
# PI3-kinase p110-alpha/p85-alpha, sequence (P27986 whole entry, the tested form may be a part): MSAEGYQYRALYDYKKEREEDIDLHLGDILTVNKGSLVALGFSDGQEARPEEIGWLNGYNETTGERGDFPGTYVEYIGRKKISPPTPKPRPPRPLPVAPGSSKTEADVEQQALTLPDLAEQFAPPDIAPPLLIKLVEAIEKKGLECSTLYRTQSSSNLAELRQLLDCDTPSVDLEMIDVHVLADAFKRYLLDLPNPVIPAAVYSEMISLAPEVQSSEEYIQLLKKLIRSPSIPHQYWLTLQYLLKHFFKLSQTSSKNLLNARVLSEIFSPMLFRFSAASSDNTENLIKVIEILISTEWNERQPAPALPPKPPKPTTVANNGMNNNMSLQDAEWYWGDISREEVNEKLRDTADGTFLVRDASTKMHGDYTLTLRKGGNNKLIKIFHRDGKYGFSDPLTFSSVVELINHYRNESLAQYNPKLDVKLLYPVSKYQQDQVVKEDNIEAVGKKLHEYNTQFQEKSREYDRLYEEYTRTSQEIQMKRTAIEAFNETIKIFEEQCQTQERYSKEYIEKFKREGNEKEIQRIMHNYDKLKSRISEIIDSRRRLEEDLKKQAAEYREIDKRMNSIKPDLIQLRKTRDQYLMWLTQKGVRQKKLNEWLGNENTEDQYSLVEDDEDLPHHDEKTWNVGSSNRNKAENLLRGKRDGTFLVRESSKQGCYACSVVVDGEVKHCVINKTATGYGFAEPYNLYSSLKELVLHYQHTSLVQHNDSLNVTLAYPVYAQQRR
# PI3-kinase p110-alpha/p85-alpha, sequence (P42336 whole entry, the tested form may be a part): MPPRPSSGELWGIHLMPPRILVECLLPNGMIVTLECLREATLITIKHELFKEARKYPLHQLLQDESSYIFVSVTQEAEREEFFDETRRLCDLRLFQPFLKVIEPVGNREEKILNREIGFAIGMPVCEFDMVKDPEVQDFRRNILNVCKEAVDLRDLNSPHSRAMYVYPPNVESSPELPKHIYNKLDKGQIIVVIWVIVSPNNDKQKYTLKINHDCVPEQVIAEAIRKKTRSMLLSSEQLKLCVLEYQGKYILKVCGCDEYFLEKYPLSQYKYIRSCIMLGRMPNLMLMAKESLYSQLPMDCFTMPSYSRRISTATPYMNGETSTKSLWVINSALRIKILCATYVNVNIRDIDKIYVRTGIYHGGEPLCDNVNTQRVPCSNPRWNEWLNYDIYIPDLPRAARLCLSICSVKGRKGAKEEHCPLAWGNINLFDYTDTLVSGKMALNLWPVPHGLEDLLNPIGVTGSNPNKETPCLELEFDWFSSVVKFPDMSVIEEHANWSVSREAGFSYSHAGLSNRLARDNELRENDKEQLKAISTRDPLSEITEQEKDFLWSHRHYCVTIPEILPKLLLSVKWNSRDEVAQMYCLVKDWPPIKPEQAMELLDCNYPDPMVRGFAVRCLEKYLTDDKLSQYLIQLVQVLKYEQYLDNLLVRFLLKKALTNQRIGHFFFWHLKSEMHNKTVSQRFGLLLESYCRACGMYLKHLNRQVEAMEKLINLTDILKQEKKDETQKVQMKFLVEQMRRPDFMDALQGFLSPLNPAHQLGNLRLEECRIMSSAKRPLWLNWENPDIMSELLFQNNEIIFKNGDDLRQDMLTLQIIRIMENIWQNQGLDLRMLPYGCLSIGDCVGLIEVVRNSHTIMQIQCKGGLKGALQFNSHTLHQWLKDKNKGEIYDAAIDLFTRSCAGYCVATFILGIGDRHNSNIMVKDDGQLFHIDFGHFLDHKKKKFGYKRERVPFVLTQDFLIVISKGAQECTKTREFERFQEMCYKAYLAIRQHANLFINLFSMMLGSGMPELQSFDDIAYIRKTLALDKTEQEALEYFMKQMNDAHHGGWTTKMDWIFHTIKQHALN
structure (smiles),measurement,setting,value
C[C@@H]1COCCN1c1nc(-c2ccc(N)nc2)nc2c1C[C@H]1COCCN21,Ki,[1],31 nM
same,IC50,[2],363 nM
same,Ki,[3],923 nM
same,Ratio Ki,[4],30
same,IC50,[5],230 nM
C[C@H]1COCCN1c1nc(-c2ccc(N)nc2)nc2c1C[C@H]1COCCN21,Ki,[1],104 nM
same,IC50,[2],416 nM
same,Ki,[3],98 nM
same,Ratio Ki,[4],0.9
same,IC50,[5],432 nM
Nc1ccc(-c2nc(N3C4CCC3COC4)c3c(n2)N2CCOC[C@@H]2C3)cn1,Ki,[1],60 nM
same,IC50,[2],389 nM
same,Ki,[3],3230 nM
same,Ratio Ki,[4],54
same,IC50,[5],354 nM
Nc1cc(C(F)(F)F)c(-c2nc(N3CCOCC3)c3c(n2)N2CCCC[C@H]2C3)cn1,IC50,[2],407 nM
same,Ki,[3],22 nM
same,IC50,[5],938 nM
Cc1cc(N)ncc1-c1nc2c(c(N3CCOC[C@H]3C)n1)C[C@@H]1COCCN21,Ki,[1],85 nM
same,IC50,[2],1540 nM
same,Ki,[3],2760 nM
same,Ratio Ki,[4],33
same,IC50,[5],826 nM
Nc1ccc(-c2nc(N3CCOCC3)c3c(n2)N2CCOC[C@H]2C3)cn1,Ki,[1],24 nM
same,IC50,[2],116 to 118 nM
same,Ki,[3],432 nM
same,Ratio Ki,[4],18 to 18.3
same,IC50,[5],96 nM
Nc1cc(C(F)F)c(-c2nc(N3C4CCC3COC4)nc(N3C4CCC3COC4)n2)cn1,IC50,[2],190 nM
same,Selectivity ratio,[6],> 3700
same,Ratio Ki,[4],389
same,IC50,[5],85.2 nM
Nc1cc(C(F)(F)F)c(-c2nc(N3CCOCC3)c3c(n2)N2CCOC[C@@H]2C3)cn1,IC50,[2],353 nM
same,Ki,[3],21 nM
same,IC50,[5],751 nM
Nc1cc(C(F)(F)F)c(-c2nc(N3CCCCC3)c3c(n2)N2CCOC[C@H]2C3)cn1,IC50,[2],2080 nM
same,Ki,[3],138 nM
same,IC50,[5],2650 nM
Nc1ccc(-c2nc(N3CCOCC3)nc3c2C[C@@H]2COCCN32)cn1,Ki,[1],1280 nM
same,IC50,[2],1560 nM
same,Ki,[3],541 nM
same,Ratio Ki,[4],0.4
same,IC50,[5],1860 nM
COC(OC)c1cc(N)ncc1-c1nc2c(c(N3CCOC[C@H]3C)n1)C[C@@H]1COCCN21,Ki,[1],300 nM
same,IC50,[2],6520 nM
same,Ki,[3],1120 nM
same,Ratio Ki,[4],3.7
same,IC50,[5],2420 nM
Nc1cc(C(F)(F)F)c(-c2nc(N3CCOCC3)c3c(n2)N2CCCC[C@@H]2C3)cn1,IC50,[2],321 nM
same,Ki,[3],48 nM
same,IC50,[5],1240 nM
CC(C=O)N(CCO)c1nc(-c2cnc(N)nc2)nc2c1C[C@@H]1COC=CN21 (stereo partly drawn),Drug metabolism,[7],Metabolite_Detected
Nc1ccc(-c2nc(N3CCOCC3)c3c(n2)N2CCOC[C@@H]2C3)cn1,Ki,[1],69 nM
same,IC50,[2],194 nM
same,Ki,[3],76 nM
same,Ratio Ki,[4],1.1
same,IC50,[5],164 nM
Nc1ccc(-c2nc(N3CC4CCC(C3)O4)c3c(n2)N2CCOC[C@@H]2C3)cn1,Ki,[1],96 nM
same,IC50,[2],403 nM
same,Ki,[3],1220 nM
same,Ratio Ki,[4],13
same,IC50,[5],245 nM
COc1cc(N)ncc1-c1nc2c(c(N3CCOC[C@H]3C)n1)C[C@@H]1COCCN21,Ki,[1],208 nM
same,IC50,[2],3760 nM
same,Ki,[3],16000 nM
same,Ratio Ki,[4],77
same,IC50,[5],2520 nM
CC1(C)COCCN1c1nc(-c2ccc(N)nc2)nc2c1C[C@H]1COCCN21,Ki,[1],121 nM
same,IC50,[2],1330 nM
same,Ki,[3],7190 nM
same,Ratio Ki,[4],59
same,IC50,[5],991 nM
CC1(C)COCCN1c1nc(-c2ccc(N)nc2)nc2c1C[C@@H]1COCCN21,Ki,[1],24 nM
same,IC50,[2],409 nM
same,Ki,[3],376 nM
same,Ratio Ki,[4],16
same,IC50,[5],136 nM
Nc1ccc(-c2nc(N3C4CCC3COC4)c3c(n2)N2CCOC[C@H]2C3)cn1,Ki,[1],31 nM
same,IC50,[2],152 nM
same,Ki,[3],1110 nM
same,Ratio Ki,[4],36
same,IC50,[5],132 nM
Cc1cc(-c2nc3c(c(N4CCOC[C@H]4C)n2)C[C@@H]2COCCN32)cnc1N,Ki,[1],56 nM
same,IC50,[2],488 nM
same,Ki,[3],9630 nM
same,Ratio Ki,[4],172
same,IC50,[5],289 nM
COC(OC)c1nc(N)ncc1-c1nc2c(c(N3CCOC[C@H]3C)n1)C[C@@H]1COCCN21,Ki,[1],34 nM
same,IC50,[2],534 nM
same,Ki,[3],66 nM
same,Ratio Ki,[4],2
same,IC50,[5],377 nM
Nc1cc(C(F)(F)F)c(-c2nc(N3CCOCC3)c3c(n2)N2CCOC[C@H]2C3)cn1,IC50,[2],355 nM
same,Ki,[3],56 nM
same,IC50,[5],524 nM
C[C@H]1COCCN1c1nc(-c2ccc(N)nc2)nc2c1C[C@@H]1COCCN21,Ki,[1],9.1 nM
same,IC50,[2],194 nM
same,Ki,[3],386 nM
same,Ratio Ki,[4],43
same,IC50,[5],149 nM
Nc1ccc(-c2nc(N3CCOCC3)nc3c2C[C@H]2COCCN32)cn1,Ki,[1],812 nM
same,IC50,[2],1870 nM
same,Ki,[3],867 nM
same,Ratio Ki,[4],1.1
same,IC50,[5],1790 nM
Nc1ccc(-c2nc(N3CC4CCC(C3)O4)c3c(n2)N2CCOC[C@H]2C3)cn1,Ki,[1],27 nM
same,IC50,[2],207 nM
same,Ki,[3],1410 nM
same,Ratio Ki,[4],53
same,IC50,[5],160 nM
Nc1cc(C(F)(F)F)c(-c2nc(N3CCCCC3)c3c(n2)N2CCOC[C@@H]2C3)cn1,IC50,[2],21900 nM
same,Ki,[3],2830 nM
same,IC50,[5],43300 nM
